Laboratory results published in ChEMBL document CHEMBL3808357, “Discovery of N-(3-((1-Isonicotinoylpiperidin-4-yl)oxy)-4-methylphenyl)-3-(trifluoromethyl)benzamide (CHMFL-KIT-110) as a Selective, Potent, and Orally Available Type II c-KIT Kinase Inhibitor for Gastrointestinal Stromal Tumors (GISTs)” (J Med Chem, 2016).
pIC50: −log10 of the molar value. Activity calls are given as the source filed them. The rule behind the calls is not given here.

Key:
[1] = AUC(0 to t) in Sprague-Dawley rat plasma at 1 mg/kg, iv; type: ADME, organism-based
Procedure, shortened: (§1)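 Male Sprague-Dawley rats, 8 weeks old, fasted overnight, dosed iv or orally. Formulation was 5% DMSO/40% PEG400/55% saline at 1 mg/mL. Blood (~0.2 mL) was drawn from the jugular vein into heparin. Sampling: iv at 1 min to 8 h; oral at 5 min to 24 h. Plasma was separated by centrifugation at 2−8 °C and stored at −80 °C.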

[2] = target: Mast/stem cell growth factor receptor Kit (Homo sapiens) (UniProt P10721); assay: Inhibition of cKIT in human GIST882 cells assessed as suppression of ERK phosphorylation at T202/Y204 up to 10 uM after 2 hrs by Western blot analysis; type: cell-based
[3] = target: Mast/stem cell growth factor receptor Kit (Homo sapiens) (UniProt P10721); assay: Inhibition of cKIT in human GIST882 cells assessed as suppression of S6K phosphorylation at T389 up to 10 uM after 2 hrs by Western blot analysis; type: cell-based
[4] = AUC(0 to t) in Sprague-Dawley rat plasma at 10 mg/kg, po; type: ADME, organism-based; procedure, shortened: as §1
[5] = target: T1, Platelet-derived growth factor receptor beta (Homo sapiens, UniProt P09619); assay: Inhibition of N-terminal GST-tagged recombinant human PDGFRbeta (amino acids 557-end) expressed in baculovirus infected insect Sf9 cells using Poly(4:1 Glu, Tyr) peptide as substrate after 1 hr by promega ADP-glo assay
Procedure, shortened: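 ADP-Glo luminescence assay. PDGFRβ (10 ng/μL, 9 μL) with poly(Glu4,Tyr1) substrate (0.4 μg/μL) and 100 μM ATP, serially diluted inhibitor, 1 h at 37 °C. ADP-Glo reagent was added for 40 min, then detection reagent for 30 min. IC50 was taken from the dose−response fit.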

[6] = AUC(0 to infinity) in Sprague-Dawley rat plasma at 10 mg/kg, po; type: ADME, organism-based; set-up: dose 10 mg/kg, time infinity, route oral; procedure, shortened: as §1
[7] = target: Mast/stem cell growth factor receptor Kit (Homo sapiens) (UniProt P10721); assay: Inhibition of cKIT autophosphorylation at Y703 in human GIST882 cells up to 10 uM after 2 hrs by Western blot analysis; type: cell-based
[8] = target: Mast/stem cell growth factor receptor Kit (Homo sapiens) (UniProt P10721); assay: Inhibition of cKIT autophosphorylation at Y703 in human GIST48B cells up to 10 uM after 2 hrs by Western blot analysis; type: cell-based
[9] = test system: Mus musculus; assay: Toxicity in nu/nu mouse xenografted with human GISTT1 cells assessed as body weight change at 25 to 100 mg/kg/day administered through oral gavage after 21 days; type: organism-based; conditions: in vivo, 504 h
Procedure, shortened: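 Female nu/nu mice, 6 weeks old, injected subcutaneously in the right flank with 5 million GIST-T1 cells in PBS/Matrigel 1:1. At tumor volume 100–200 mm³, randomized to groups of six; daily oral gavage of 25, 50 or 100 mg/kg/d or vehicle (0.5% methylcellulose/0.4% Tween80 in water). Body weight measured daily, normalized to initial weight; mean ± SEM.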

[10] = target: Mast/stem cell growth factor receptor Kit (Homo sapiens) (UniProt P10721); assay: Inhibition of cKIT in human GISTT1 cells assessed as suppression of STAT5 phosphorylation at Y694 up to 10 uM after 2 hrs by Western blot analysis; type: cell-based
[11] = MRT(0 to t) in Sprague-Dawley rat plasma at 1 mg/kg, iv; type: ADME, organism-based
Procedure, shortened: (§2)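 Male Sprague–Dawley rats, 8 weeks old, six in total, fasted overnight; compound dissolved in 5% DMSO/40% PEG400/55% saline (1 mg/mL dosing solution), given iv or orally. About 0.2 mL jugular blood taken with heparin at 1 min–8 h (iv) or 5 min–24 h (oral); plasma separated at 2–8 °C and stored at −80 °C before analysis.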

[12] = target: Epithelial discoidin domain-containing receptor 1 (Homo sapiens, UniProt Q08345); assay: Inhibition of human wild type partial length DDR1 expressed in bacterial expression system assessed as residual activity at 1 uM by KinomeScan method
Procedure, shortened: (§3)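 KinomeScan competitive binding panel of 468 kinases and mutants, compound tested at 1 μM; read-out is percent activity remaining (binding relative to control).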

[13] = Antiproliferative activity against cKIT dependent human GIST882 cells assessed as reduction in cell viability after 72 hrs by celltiter-glo/CCK8 assay; type: functional; conditions: GIST882, 72 h
Procedure, shortened: (§4)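 Cells were seeded at 1 to 3 × 10⁴ cells/mL with serial compound concentrations and incubated 72 h at 37 °C, 5% CO₂. Viability was read by CellTiter-Glo luminescence or CCK-8 absorbance (450/655 nm). GI50 values are from triplicate testing. GIST-T1 and CHO were grown in DMEM/10% FBS; GIST-882, GIST-48B and MV4-11 in IMDM/10% FBS; other lines in RPMI 1640/10% FBS.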

[14] = Antiproliferative activity against cKIT dependent human GISTT1 cells assessed as reduction in cell viability after 72 hrs by celltiter-glo/CCK8 assay; type: functional; conditions: GISTT1, 72 h; procedure, shortened: as §4
[15] = Oral bioavailability in Sprague-Dawley rat plasma at 10 mg/kg; type: ADME, organism-based; procedure, shortened: as §2
[16] = target: T1, Platelet-derived growth factor receptor beta; assay: Inhibition of PDGFRbeta phosphorylation at Y857 in human GISTT1 cells up to 10 uM after 2 hrs by Western blot analysis; type: cell-based
Procedure, shortened: (§5)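 Cells were washed in cold PBS, lysed in RIPA and immunoblotted for phospho and total proteins, including pPDGFRα Y849/PDGFRβ Y857 and β-actin.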

[17] = target: Platelet-derived growth factor receptor alpha (Homo sapiens) (UniProt P16234); assay: Inhibition of PDGFRalpha phosphorylation at Y849 in human GIST48B cells up to 10 uM after 2 hrs by Western blot analysis; type: cell-based; procedure, shortened: as §5
[18] = Cell cycle arrest in human GISTT1 cells at 0.3 to 3 uM after 24 hrs by propidium iodide/RNase staining based flow cytometric analysis; type: functional
Procedure, shortened: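 Cells were then fixed in 70% cold ethanol at −20 °C overnight, stained with PI/RNase buffer and analysed by flow cytometry.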

[19] = test system: K562; assay: Antiproliferative activity against BCR-ABL dependent human K562 cells assessed as reduction in cell viability after 72 hrs by celltiter-glo/CCK8 assay; type: functional; conditions: K562, 72 h; procedure, shortened: as §4
[20] = Antiproliferative activity against CHO cells assessed as reduction in cell viability after 72 hrs by celltiter-glo/CCK8 assay; type: cell-based, Cricetulus griseus; conditions: chinese hamster; procedure, shortened: as §4
[21] = test system: Mast/stem cell growth factor receptor Kit (Homo sapiens), P10721 [V559D,T670I]; assay: Inhibition of Tel-fused cKIT T670I/V559D double mutant (unknown origin) transfected in mouse BAF3 cells assessed as decrease in cell proliferation after 72 hrs by celltiter-glo/CCK8 assay; type: cell-based
Procedure, shortened: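 Stable BaF3 lines made by retroviral transduction with mutagenized TEL-KIT MSCV vectors, puromycin selection 48 h, then gradual IL-3 withdrawal until IL-3-independent; grown in RPMI 1640 with 10% FBS. Cells at 1 to 3 × 10⁴ cells/mL exposed to a concentration series for 72 h; viability read by CellTiter-Glo luminescence or CCK-8 absorbance (450/655 nm); GI50 from triplicate testing.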

[22] = target: Mast/stem cell growth factor receptor Kit (Homo sapiens) (UniProt P10721); assay: Inhibition in cKIT autophosphorylation at Y703 in human GISTT1 cells up to 10 uM after 2 hrs by Western blot analysis; type: cell-based; procedure, shortened: as §5
[23] = target: Mast/stem cell growth factor receptor Kit (Homo sapiens) (UniProt P10721); assay: Inhibition of human wild type partial length cKIT expressed in bacterial expression system assessed as residual activity at 1 uM by KinomeScan method; procedure, shortened: as §3

Mast/stem cell growth factor receptor Kit (Homo sapiens), sequence (P10721 whole entry): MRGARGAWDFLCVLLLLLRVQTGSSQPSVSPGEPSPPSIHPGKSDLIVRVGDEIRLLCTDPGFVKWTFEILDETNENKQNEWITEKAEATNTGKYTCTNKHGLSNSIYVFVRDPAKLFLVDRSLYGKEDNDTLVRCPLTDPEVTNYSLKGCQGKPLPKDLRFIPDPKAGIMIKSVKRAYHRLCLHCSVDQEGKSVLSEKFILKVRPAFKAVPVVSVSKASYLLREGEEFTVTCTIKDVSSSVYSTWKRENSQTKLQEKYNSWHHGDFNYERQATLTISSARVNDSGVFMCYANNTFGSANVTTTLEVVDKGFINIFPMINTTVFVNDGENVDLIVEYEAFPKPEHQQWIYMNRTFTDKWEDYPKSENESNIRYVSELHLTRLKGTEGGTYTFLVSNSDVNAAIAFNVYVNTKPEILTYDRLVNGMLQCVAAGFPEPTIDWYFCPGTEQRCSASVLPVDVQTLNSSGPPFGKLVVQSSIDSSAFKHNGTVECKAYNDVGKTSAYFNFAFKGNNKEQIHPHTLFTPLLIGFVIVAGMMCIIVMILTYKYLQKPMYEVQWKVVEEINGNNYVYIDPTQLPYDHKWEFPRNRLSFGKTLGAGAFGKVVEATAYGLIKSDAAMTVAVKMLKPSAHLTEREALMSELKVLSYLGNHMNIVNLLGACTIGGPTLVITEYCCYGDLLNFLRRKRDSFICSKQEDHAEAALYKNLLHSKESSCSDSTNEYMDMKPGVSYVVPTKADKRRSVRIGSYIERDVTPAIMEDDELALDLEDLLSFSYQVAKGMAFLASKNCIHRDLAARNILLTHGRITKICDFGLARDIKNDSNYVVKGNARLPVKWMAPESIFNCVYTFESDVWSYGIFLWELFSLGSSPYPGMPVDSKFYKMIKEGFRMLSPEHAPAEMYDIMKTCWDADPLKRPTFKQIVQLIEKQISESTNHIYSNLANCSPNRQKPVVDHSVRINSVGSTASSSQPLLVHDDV
T1 sequence (P09619 whole entry, the tested form may be a part): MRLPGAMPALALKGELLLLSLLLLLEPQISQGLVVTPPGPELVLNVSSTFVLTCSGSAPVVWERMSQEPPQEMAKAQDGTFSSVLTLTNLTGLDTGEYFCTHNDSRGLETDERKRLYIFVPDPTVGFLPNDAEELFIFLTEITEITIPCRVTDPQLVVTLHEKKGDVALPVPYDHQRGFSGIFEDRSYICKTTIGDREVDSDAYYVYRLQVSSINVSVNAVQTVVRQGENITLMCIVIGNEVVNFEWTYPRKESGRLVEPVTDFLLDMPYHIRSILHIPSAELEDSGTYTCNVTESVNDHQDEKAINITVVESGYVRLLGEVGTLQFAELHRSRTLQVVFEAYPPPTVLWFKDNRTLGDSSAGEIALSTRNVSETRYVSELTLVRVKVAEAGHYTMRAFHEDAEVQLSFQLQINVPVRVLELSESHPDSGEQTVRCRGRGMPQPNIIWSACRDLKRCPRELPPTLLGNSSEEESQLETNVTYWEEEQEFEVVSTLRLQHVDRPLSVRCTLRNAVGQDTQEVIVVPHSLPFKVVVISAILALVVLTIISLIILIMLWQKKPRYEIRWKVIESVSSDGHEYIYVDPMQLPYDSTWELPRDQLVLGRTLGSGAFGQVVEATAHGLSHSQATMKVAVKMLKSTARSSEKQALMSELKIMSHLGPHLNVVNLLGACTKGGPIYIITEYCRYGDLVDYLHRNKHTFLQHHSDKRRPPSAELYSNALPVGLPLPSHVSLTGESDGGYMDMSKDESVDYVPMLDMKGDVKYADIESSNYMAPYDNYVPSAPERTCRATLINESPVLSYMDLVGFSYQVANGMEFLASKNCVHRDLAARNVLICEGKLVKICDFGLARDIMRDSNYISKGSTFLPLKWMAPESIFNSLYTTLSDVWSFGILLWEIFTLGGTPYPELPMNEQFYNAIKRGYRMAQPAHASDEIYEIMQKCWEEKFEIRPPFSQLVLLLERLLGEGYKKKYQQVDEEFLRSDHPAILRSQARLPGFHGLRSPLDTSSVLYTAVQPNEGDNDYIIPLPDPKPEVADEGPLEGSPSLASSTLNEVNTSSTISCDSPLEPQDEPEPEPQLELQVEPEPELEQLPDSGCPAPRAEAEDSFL
Epithelial discoidin domain-containing receptor 1, sequence (Q08345 whole entry, the tested form may be a part): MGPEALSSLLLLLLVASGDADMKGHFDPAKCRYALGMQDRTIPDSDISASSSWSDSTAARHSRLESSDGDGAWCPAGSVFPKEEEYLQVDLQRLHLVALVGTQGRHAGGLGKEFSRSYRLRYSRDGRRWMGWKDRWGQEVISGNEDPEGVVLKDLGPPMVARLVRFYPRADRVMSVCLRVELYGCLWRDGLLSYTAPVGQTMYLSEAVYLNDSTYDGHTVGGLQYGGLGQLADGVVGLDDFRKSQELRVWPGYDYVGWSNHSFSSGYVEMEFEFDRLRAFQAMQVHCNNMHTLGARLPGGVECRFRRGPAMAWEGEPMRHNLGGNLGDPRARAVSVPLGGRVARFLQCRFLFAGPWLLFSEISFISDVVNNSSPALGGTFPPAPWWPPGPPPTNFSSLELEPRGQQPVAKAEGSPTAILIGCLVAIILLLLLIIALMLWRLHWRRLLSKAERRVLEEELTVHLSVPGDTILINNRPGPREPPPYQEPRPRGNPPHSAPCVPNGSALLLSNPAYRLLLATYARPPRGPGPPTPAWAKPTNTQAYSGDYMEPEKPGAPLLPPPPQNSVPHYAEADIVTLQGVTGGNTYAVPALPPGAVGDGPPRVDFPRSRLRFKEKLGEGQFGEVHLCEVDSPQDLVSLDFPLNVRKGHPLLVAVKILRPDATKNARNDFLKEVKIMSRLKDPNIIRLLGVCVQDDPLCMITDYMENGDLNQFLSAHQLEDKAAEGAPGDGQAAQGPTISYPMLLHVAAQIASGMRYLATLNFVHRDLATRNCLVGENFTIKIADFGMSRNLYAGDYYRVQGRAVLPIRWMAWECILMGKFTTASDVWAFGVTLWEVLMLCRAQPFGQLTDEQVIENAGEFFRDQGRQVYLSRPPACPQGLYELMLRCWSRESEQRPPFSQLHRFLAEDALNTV
Platelet-derived growth factor receptor alpha (Homo sapiens), sequence (P16234 whole entry): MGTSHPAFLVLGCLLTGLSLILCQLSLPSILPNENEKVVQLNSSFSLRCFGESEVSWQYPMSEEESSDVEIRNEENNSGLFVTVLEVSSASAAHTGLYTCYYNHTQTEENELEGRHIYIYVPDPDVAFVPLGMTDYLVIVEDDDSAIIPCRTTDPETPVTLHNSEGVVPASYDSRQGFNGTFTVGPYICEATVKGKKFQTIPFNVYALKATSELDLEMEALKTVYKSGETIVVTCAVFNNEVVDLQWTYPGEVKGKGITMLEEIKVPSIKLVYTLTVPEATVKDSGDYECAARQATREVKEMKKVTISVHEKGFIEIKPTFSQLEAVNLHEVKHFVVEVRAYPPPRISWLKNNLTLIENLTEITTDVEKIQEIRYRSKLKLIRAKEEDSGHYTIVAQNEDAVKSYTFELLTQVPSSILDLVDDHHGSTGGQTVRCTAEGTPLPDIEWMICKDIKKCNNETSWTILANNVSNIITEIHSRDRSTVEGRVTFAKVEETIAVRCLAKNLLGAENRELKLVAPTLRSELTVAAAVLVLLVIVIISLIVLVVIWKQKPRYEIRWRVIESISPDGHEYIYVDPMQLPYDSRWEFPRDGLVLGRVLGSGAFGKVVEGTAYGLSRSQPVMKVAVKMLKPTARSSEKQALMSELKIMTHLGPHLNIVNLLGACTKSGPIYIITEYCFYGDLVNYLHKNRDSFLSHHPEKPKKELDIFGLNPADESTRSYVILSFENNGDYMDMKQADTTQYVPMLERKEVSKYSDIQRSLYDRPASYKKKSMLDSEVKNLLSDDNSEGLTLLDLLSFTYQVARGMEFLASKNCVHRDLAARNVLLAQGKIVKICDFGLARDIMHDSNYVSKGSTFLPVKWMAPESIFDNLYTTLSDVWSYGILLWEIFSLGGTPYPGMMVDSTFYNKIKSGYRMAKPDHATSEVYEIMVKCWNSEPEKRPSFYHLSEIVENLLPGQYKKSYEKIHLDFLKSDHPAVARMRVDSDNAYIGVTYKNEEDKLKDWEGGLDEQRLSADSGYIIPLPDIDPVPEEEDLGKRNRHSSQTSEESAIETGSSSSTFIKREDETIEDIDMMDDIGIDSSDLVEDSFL
Mast/stem cell growth factor receptor Kit (Homo sapiens), P10721 [V559D,T670I], sequence (P10721 whole entry V559D/T670I, the tested form may be a part): as the sequence (P10721 whole entry) above, with V559D, T670I counted along it

## Cc1ccc(NC(=O)c2cccc(C(F)(F)F)c2)cc1OC1CCN(C(=O)c2ccncc2)CC1
[1]
  AUC(0-t): 198 ng·h/mL
[2]
  inhibition: Active
[3]
  inhibition: Active
[4]
  AUC(0-t): 715 ng·h/mL
[5]
  pIC50: 6.92
[6]
  AUC(0-inf): 780 ng·h/mL
[7]
  inhibition: Active
[8]
  inhibition: Active
[9]
  Activity: Non-toxic
[10]
  inhibition: Active
[11]
  MRT last: 29 min
[12]
  Activity: 0.15%
[13]
  GI50: 43 nM
[14]
  GI50: 21 nM
[15]
  bioavailability: 36.1%
[16]
  inhibition: Active
[17]
  inhibition: Active
[18]
  Activity: Active
[19]
  GI50: > 10000 nM
[20]
  GI50 at 72 h: > 10000 nM
[21]
  GI50: 5310 nM
[22]
  inhibition: Active
[23]
  Activity: 0.45%
